Data set [1] can be described thus: Solubility in water. Format: physicochemical. The following applies: buffer.
The target of data set [2] is T1, Poly [ADP-ribose] polymerase 1 (Homo sapiens, UniProt P09874). As to the kind of experiment: Inhibition of PARP1.
Data set [3] has as its target T1, Poly [ADP-ribose] polymerase 1. Particulars: CHO-K1.
Data set [4] can be described thus: Half life in human liver microsomes by LC/MS/MS analysis. Format: ADME, Microsome. Summed up:
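Human liver microsomes incubated at 37 °C. Parent compound quantified by LC/MS/MS at 0, 15, 45 and 80 min, giving t1/2 in min. Mean of triplicate experiments; buspirone run alongside.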

Data set [5] in a line: Drug level in rat brain at 10 mg/kg, iv after 4 hrs by LC/MS/MS analysis. Format: ADME, organism-based. Further details: dose 10 mg/kg, route intravenous. The following applies: read-out: Drug uptake. Summed up: (§1)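 Single intravenous dose of 10 mg/kg in rats, n = 3. Brain (ng/g) and plasma (ng/ml) concentrations measured by LC/MS/MS at 0.17, 0.75 and 4.00 h. Ratio is brain over plasma concentration.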

Data set [6] in a line: Clearance in rat at 10 mg/kg, iv by LC/MS/MS analysis. Further details: dose 10 mg/kg, route intravenous. Particulars: in vivo. Format: ADME, organism-based. Put shortly:
(§2)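 Rats (n = 3) given 10 mg/kg by intravenous administration; plasma levels measured by LC/MS/MS; AUC0-inf, CL and t1/2 reported.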

Data set [7] can be described thus: Ratio of drug level in brain to plasma in rat at 10 mg/kg, iv after 4 hrs by LC/MS/MS analysis. Format: ADME, organism-based. Further details: dose 10 mg/kg, route intravenous. Summed up: as §1
Data set [8] is described as follows: Drug level in rat brain at 10 mg/kg, iv after 0.75 hrs by LC/MS/MS analysis. Format: ADME, organism-based. Further details: dose 10 mg/kg, route intravenous. Particulars: read-out: Drug uptake. Put shortly: as §1
The nature of data set [9]: Half life in rat at 10 mg/kg, iv by LC/MS/MS analysis. In kind it is ADME, organism-based. Further details: dose 10 mg/kg, route intravenous. The following applies: in vivo. Summed up: as §2
Data set [10] in a line: AUC (0 to infinity) in rat at 10 mg/kg, iv by LC/MS/MS analysis. Further details: time infinity, dose 10 mg/kg, route intravenous. In kind it is ADME, organism-based. The following applies: plasma. Summed up:
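Rats (n = 3) received a single 10 mg/kg intravenous dose. Drug levels were measured by LC/MS/MS, and AUC from zero to infinity was derived alongside clearance and half-life as part of the pharmacokinetic profile.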

A short description of data set [11]: Drug level in rat plasma at 10 mg/kg, iv after 4 hrs by LC/MS/MS analysis. Format: ADME, organism-based. Further details: dose 10 mg/kg, route intravenous. Summed up:
as §1

A short description of data set [12]: Drug level in rat brain at 10 mg/kg, iv after 0.17 hrs by LC/MS/MS analysis. In kind it is ADME, organism-based. Further details: dose 10 mg/kg, route intravenous. The following applies: read-out: Drug uptake. Summed up:
as §1

Data set [13] in a line: Drug level in rat plasma at 10 mg/kg, iv after 0.17 hrs by LC/MS/MS analysis. Further details: dose 10 mg/kg, route intravenous. Format: ADME, organism-based. Put shortly: as §1
A short description of data set [14]: Ratio of drug level in brain to plasma in rat at 10 mg/kg, iv after 0.17 hrs by LC/MS/MS analysis. In kind it is ADME, organism-based. Further details: dose 10 mg/kg, route intravenous. Summed up:
as §1

A short description of data set [15]: Ratio of drug level in brain to plasma in rat at 10 mg/kg, iv after 0.75 hrs by LC/MS/MS analysis. Format: ADME, organism-based. Further details: dose 10 mg/kg, route intravenous. Summed up: as §1
The nature of data set [16]: Drug level in rat plasma at 10 mg/kg, iv after 0.75 hrs by LC/MS/MS analysis. In kind it is ADME, organism-based. Further details: dose 10 mg/kg, route intravenous. Put shortly:
as §1

One may read the IC50 as the point on the concentration scale where inhibition reaches its midpoint. Read a high IC50 as weaker potency. One may read the half-life as how long it takes for the measured level to halve. Read a low half-life as rapid decline. The clearance is a measure of how efficiently the substance is removed, as volume per time. Broadly, the Kp is tissue or fluid exposure divided by exposure in the circulation. Usually AUC(0-inf) stands for the area under the concentration-time curve extrapolated to infinity.

Structures are written as SMILES.

T1 sequence (P09874 whole entry): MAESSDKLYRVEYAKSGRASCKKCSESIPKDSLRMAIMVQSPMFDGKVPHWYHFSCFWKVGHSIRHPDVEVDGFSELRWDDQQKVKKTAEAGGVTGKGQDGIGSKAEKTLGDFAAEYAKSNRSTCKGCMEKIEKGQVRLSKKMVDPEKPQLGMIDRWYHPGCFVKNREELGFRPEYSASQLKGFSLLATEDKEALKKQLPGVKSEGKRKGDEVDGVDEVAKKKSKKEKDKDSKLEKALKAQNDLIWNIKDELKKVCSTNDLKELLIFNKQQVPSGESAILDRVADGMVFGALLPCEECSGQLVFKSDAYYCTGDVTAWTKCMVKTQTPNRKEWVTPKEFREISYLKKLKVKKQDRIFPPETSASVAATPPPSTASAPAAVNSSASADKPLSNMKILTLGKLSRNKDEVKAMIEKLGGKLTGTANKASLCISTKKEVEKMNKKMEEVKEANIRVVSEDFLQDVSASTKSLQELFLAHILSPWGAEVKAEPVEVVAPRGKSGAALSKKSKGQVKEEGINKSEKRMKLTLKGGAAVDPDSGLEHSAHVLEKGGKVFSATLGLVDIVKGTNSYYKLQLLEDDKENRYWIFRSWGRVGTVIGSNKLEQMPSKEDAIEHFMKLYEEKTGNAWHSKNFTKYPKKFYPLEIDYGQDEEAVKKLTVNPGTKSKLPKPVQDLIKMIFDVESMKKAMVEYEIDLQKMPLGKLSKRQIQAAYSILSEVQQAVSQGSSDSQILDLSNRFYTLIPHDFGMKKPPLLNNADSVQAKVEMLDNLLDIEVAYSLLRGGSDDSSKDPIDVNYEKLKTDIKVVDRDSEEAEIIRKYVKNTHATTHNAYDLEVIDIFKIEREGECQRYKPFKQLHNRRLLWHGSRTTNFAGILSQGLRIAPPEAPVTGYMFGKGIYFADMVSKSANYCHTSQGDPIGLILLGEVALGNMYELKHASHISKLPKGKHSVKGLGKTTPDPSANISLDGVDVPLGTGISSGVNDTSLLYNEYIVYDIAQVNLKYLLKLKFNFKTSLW

`CCCN1CCCC(Oc2ccc3[nH]c(=O)c4c(c3c2)CCSC4)C1` (stereo not drawn): the solubility result in data set [1] was “Soluble”. Also, in [2], the IC50 amounted to 56 nM. In data set [3], this molecule showed an ED50 of 740 nM.

As to `O=c1[nH]c2ccc(OC3CCN(c4ccccc4)CC3)cc2c2c1CSCC2`, the IC50 in data set [2] amounted to 695 nM. The ED50 in [3] turned out to be 1860 nM.

`CN(C)c1ccc(CCN2CCC(Oc3ccc4[nH]c(=O)c5c(c4c3)CCSC5)CC2)cc1`: in data set [1], the solubility result is recorded as “Soluble”. Besides, the IC50 in [2] was more than 10000 nM. In data set [3], this molecule displayed an ED50 of 9440 nM.

In the case of `O=c1[nH]c2ccc(OC3CCN(CCO)CC3)cc2c2c1CSCC2`, in [1], the solubility result is “Soluble”. Inhibition in data set [2] was half-maximal at 29 nM (IC50). This molecule gave an ED50 in data set [3] of 1600 nM.

`CC(C)CCN1CCC(Oc2ccc3[nH]c(=O)c4c(c3c2)CCSC4)CC1`: the solubility result in [1] was “Soluble”. This molecule also registered an IC50 in data set [2] of 71 nM. The ED50 in data set [3] worked out at 740 nM.

Consider `O=c1[nH]c2ccc(OC3CCN(CCc4ccccc4)CC3)cc2c2c1CSCC2`, for which the solubility entry in data set [1] is on record as “Soluble”. This molecule displayed a half-maximal inhibitory concentration (IC50) in data set [2] of 38 nM. Also, the ED50 in data set [3] was determined as 360 nM.

Regarding `O=c1[nH]c2ccc(OC3CCCNC3)cc2c2c1CSCC2` (stereo not drawn), the solubility entry in data set [1] is given as “Soluble”. The molecule further yielded an IC50 in [2] of 28 nM. In addition, in data set [3], the ED50 is 890 nM.

Regarding `CN1CCC(Oc2ccc3[nH]c(=O)c4c(c3c2)CCSC4)C1` (stereo not drawn), the solubility entry in data set [1] is “Soluble”. The molecule also displayed an IC50 in data set [2] of 80 nM. The ED50 in data set [3] was determined as 730 nM.

Regarding `O=c1[nH]c2ccc(OC3CCN(CCN4CCCCC4)CC3)cc2c2c1CSCC2`, in data set [1], the solubility entry is given as “Soluble”. The molecule also had an IC50 in data set [2] of 173 nM. For the same molecule, the ED50 in [3] was more than 30000 nM.

In data set [2], `O=c1[nH]c2ccc(O)cc2c2c1CSCC2` yielded a half-maximal inhibitory concentration (IC50) of 99 nM.

`O=C1CC2(CCCC2)CC(=O)N1CCCCN1CCN(c2ncccn2)CC1` [BUSPIRONE] returned a half-life in data set [4] of 3.8 min.

As for `CCCCCN1CCC(Oc2ccc3[nH]c(=O)c4c(c3c2)CCSC4)CC1`, in [1], the solubility result is on record as “Soluble”. In data set [2], this molecule gave an IC50 of 45 nM. Further, in data set [3], the ED50 is 580 nM.

For `CN1CCCC(Oc2ccc3[nH]c(=O)c4c(c3c2)CCSC4)C1` (stereo not drawn), the solubility result in [1] was “Soluble”. Further, it took 39 nM to reach half-maximal inhibition in [2] (IC50). Also, the ED50 in data set [3] amounted to 580 nM.

As for `COCCN1CCC(Oc2ccc3[nH]c(=O)c4c(c3c2)CCSC4)CC1`, the solubility entry in data set [1] is listed as “Soluble”. For the same molecule, in data set [2], the IC50 amounted to 40 nM. The molecule also registered an ED50 in data set [3] of 1260 nM.

As for `CCCN1CCC(Oc2ccc3[nH]c(=O)c4c(c3c2)CCSC4)CC1`, the concentration at 4 h in [5] worked out at 13 ng/g; in [11], 18 ng/mL. The half-life in data set [4] was 52.6 min; in data set [9], 207 min. The molecule further showed a clearance in data set [6] of 56.7 mL/min/kg. Also, the partition ratio (Kp) at 4 h in data set [7] came to 0.72. Besides, the solubility entry in data set [1] is “Soluble”. The concentration at 0.75 h in data set [8] was 391 ng/g; in data set [16], 610 ng/mL. In data set [2], this molecule yielded an IC50 of 42 nM. In data set [3], the ED50 worked out at 220 nM. The AUC(0-inf) in data set [10] was 2910 ng·h/mL. The results for the concentration at 0.17 h in data set [12] and in data set [13] were 1700 ng/g and 2480 ng/mL, respectively. Moreover, the Kp at 0.17 h in data set [14] was 0.69. The Kp at 0.75 h in [15] is 0.64.

On to `O=c1[nH]c2ccc(OC3CCN(Cc4ccccc4)CC3)cc2c2c1CSCC2`, for which the solubility entry in [1] is “Soluble”. In data set [2], this molecule returned an IC50 of 53 nM. Also, the ED50 in data set [3] was found to be 800 nM.

`CCN1CCCC(Oc2ccc3[nH]c(=O)c4c(c3c2)CCSC4)C1` (stereo not drawn): in data set [1], the solubility result is “Soluble”. In [2], this molecule had an IC50 of 25 nM. The same molecule had an ED50 in data set [3] of 280 nM.

As for `O=S(=O)(NCCCN1CCOCC1)c1ccc2c(c1)Cc1c-2nc(O)c2ccccc12`, in data set [3], the ED50 is 1000 nM.

For the molecule `CCN1CCC(Oc2ccc3[nH]c(=O)c4c(c3c2)CCSC4)C1` (stereo not drawn), the solubility result in data set [1] is “Soluble”. Half-maximal inhibition in data set [2] (IC50) was put at 13 nM. The same molecule had an ED50 in data set [3] of 350 nM.

(Values after ChEMBL document CHEMBL1156288, “Synthesis and evaluation of tricyclic derivatives containing a non-aromatic amide as inhibitors of poly(ADP-ribose)polymerase-1 (PARP-1)” (Bioorg Med Chem Lett, 2010).)
